The results in this text go back to ChEMBL document CHEMBL1145200, “4-Benzyl and 4-benzoyl-3-dimethylaminopyridin-2(1H)-ones: in vitro evaluation of new C-3-amino-substituted and C-5,6-alkyl-substituted analogues against clinically important HIV mutant strains” (J Med Chem, 2005).

One assay has as its system Human immunodeficiency virus 1. The assay can be described thus: In vitro inhibitory concentration against HIV-1 Y181C mutant strain. The class given is functional, organism-based.
Conditions: not given
In short, it runs like this:
(§1)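 MT4 human T-lymphoblastoid cells, grown in RPMI 1640 with 10% fetal calf serum and antibiotics at 37 °C under 5% CO2. Mutant HIV-1 strains were added at 200 CCID50/well with 30 000 cells/well across a compound concentration range. After 5 days at 37 °C, viability was read by MTT colorimetry. EC50 is the concentration giving 50% infection relative to the drug-free control.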
What is called IC50 is the concentration at which inhibition is half-maximal. High values mean a need for much substance, low ones inhibition by little substance. `COCCCc1c(C)nc(O)c(N(C)C)c1C(=O)c1cccc(C)c1` had an IC50 of 0.16 µM.

For the compound `CCc1c(C)[nH]c(=O)c(N(C)C)c1Cc1cc(C)cc(C)c1`, it took 0.1 µM to reach half-maximal inhibition (IC50).

`CCc1c(C)[nH]c(=O)c(N(C)C)c1C(=O)c1cc(C)cc(C)c1` displayed an IC50 of 0.063 µM.

The test system of the next assay is Human immunodeficiency virus 1. The assay can be described thus: In vitro inhibitory concentration value against HIV K103N and Y181C mutant strain. The class given is functional, organism-based.
Conditions: not given
The method, boiled down:
as §1
In turn, `COCCCc1c(C)nc(O)c(N(C)C)c1C(=O)c1cccc(C)c1` came in with an IC50 of 0.2 µM.

In turn, `CCc1c(C)[nH]c(=O)c(N(C)C)c1Cc1cc(C)cc(C)c1` registered an IC50 of 0.794 µM.

Compound `CCc1c(C)[nH]c(=O)c(N(C)C)c1C(=O)c1cc(C)cc(C)c1` yielded an IC50 of 0.158 µM.

For the next assay, the system named is Human immunodeficiency virus 1. The assay is described as follows: In vitro inhibitory concentration against HIV L100I and K103N mutant strain. The class given is functional, organism-based.
Conditions: not given
In short, it runs like this:
as §1
Regarding `COCCCc1c(C)nc(O)c(N(C)C)c1C(=O)c1cccc(C)c1`, the midpoint of inhibition, the IC50, lay at 0.063 µM.

`CCc1c(C)[nH]c(=O)c(N(C)C)c1C(=O)c1cc(C)cc(C)c1` displayed a concentration for half-maximal inhibition (IC50) of 0.04 µM.

`O=C1Nc2ccc(Cl)cc2[C@@](C#CC2CC2)(C(F)(F)F)O1` [EFAVIRENZ] yielded a concentration for half-maximal inhibition (IC50) of 10 µM.

The subject of another assay is Human immunodeficiency virus 1. The assay is described as follows: Selective index value (ratio of CC50 to IC50 value)against HIV LAI cell line. It counts as functional.
Conditions: not given
In short, it runs like this:
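Ratio of CC50 to IC50 against LAI. CC50 came from mock-infected MT4 cultures (30 000 cells/well) given the same compound concentration range, run in parallel with LAI-infected cultures (200 CCID50/well). Incubation was 5 days at 37 °C in 5% CO2, with MTT viability read-out.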
With `COCCCc1c(C)nc(O)c(N(C)C)c1C(=O)c1cccc(C)c1`, the SI is 1260.

With `CCc1c(C)[nH]c(=O)c(N(C)C)c1Cc1cc(C)cc(C)c1`, the SI was found to be 12600.

Turning to `CCc1c(C)[nH]c(=O)c(N(C)C)c1C(=O)c1cc(C)cc(C)c1`, the SI is 2510.

A further assay has as its system Human immunodeficiency virus 1. The assay is described as follows: In vitro inhibitory concentration against HIV F227L and V106A mutant strain. It counts as functional, organism-based.
Conditions: not given
In short, it runs like this: as §1
In the case of `COCCCc1c(C)nc(O)c(N(C)C)c1C(=O)c1cccc(C)c1`, half-maximal inhibition (IC50) was put at 0.04 µM.

Turning to `CCc1c(C)[nH]c(=O)c(N(C)C)c1C(=O)c1cc(C)cc(C)c1`, inhibition was half-maximal at 0.398 µM (IC50).

`O=C1Nc2ccc(Cl)cc2[C@@](C#CC2CC2)(C(F)(F)F)O1` [EFAVIRENZ] had an IC50 of 0.025 µM.

The subject of the next assay is Human immunodeficiency virus 1. The assay is described as follows: In vitro inhibitory concentration against HIV K101E and K103N mutant strain.
Conditions: not given
The class given is functional, organism-based. The method, boiled down: as §1
In the case of `COCCCc1c(C)nc(O)c(N(C)C)c1C(=O)c1cccc(C)c1`, the IC50 came out at 0.158 µM.

The compound `CCc1c(C)[nH]c(=O)c(N(C)C)c1C(=O)c1cc(C)cc(C)c1` gave an IC50 of 0.013 µM.

The next assay relates to Human immunodeficiency virus 1. The assay is described as follows: In vitro inhibitory concentration against HIV E138K mutant strain. It counts as functional, organism-based.
Conditions: not given
In short, it runs like this:
as §1
As to `COCCCc1c(C)nc(O)c(N(C)C)c1C(=O)c1cccc(C)c1`, inhibition was half-maximal at 0.02 µM (IC50).

In turn, `CCc1c(C)[nH]c(=O)c(N(C)C)c1C(=O)c1cc(C)cc(C)c1` showed an IC50 of 0.005 µM.

Regarding `O=C1Nc2ccc(Cl)cc2[C@@](C#CC2CC2)(C(F)(F)F)O1` [EFAVIRENZ], 0.002 µM corresponded to half-maximal inhibition (IC50).

In another assay the test system is Human immunodeficiency virus 1. The assay is described as follows: In vitro inhibitory concentration against HIV F227C mutant strain.
Conditions: not given
The class given is functional, organism-based. The method, boiled down: as §1
`COCCCc1c(C)nc(O)c(N(C)C)c1C(=O)c1cccc(C)c1` registered an IC50 of 0.631 µM.

The compound `CCc1c(C)[nH]c(=O)c(N(C)C)c1C(=O)c1cc(C)cc(C)c1` displayed an IC50 of 0.631 µM.

A further assay has as its system Human immunodeficiency virus 1. The assay is described as follows: In vitro inhibitory concentration against HIV G190A mutant strain. The class given is functional, organism-based.
Conditions: not given
The method, boiled down: as §1
On to `COCCCc1c(C)nc(O)c(N(C)C)c1C(=O)c1cccc(C)c1`, for which the IC50 stood at 0.016 µM.

`CCc1c(C)[nH]c(=O)c(N(C)C)c1Cc1cc(C)cc(C)c1` gave an IC50 of 0.063 µM.

`CCc1c(C)[nH]c(=O)c(N(C)C)c1C(=O)c1cc(C)cc(C)c1` returned an IC50 of 0.013 µM.

As to `O=C1Nc2ccc(Cl)cc2[C@@](C#CC2CC2)(C(F)(F)F)O1` [EFAVIRENZ], the IC50 came to 0.01 µM.

The test system of another assay is Human immunodeficiency virus 1. The assay is described as follows: In vitro inhibitory concentration against HIV G190S mutant strain. It counts as functional, organism-based.
Conditions: not given
In short, it runs like this:
as §1
`COCCCc1c(C)nc(O)c(N(C)C)c1C(=O)c1cccc(C)c1` had an IC50 of 0.032 µM.

With `CCc1c(C)[nH]c(=O)c(N(C)C)c1C(=O)c1cc(C)cc(C)c1`, the IC50 is 0.004 µM.

`O=C1Nc2ccc(Cl)cc2[C@@](C#CC2CC2)(C(F)(F)F)O1` [EFAVIRENZ] yielded an IC50 of 0.251 µM.

Another assay has as its system Human immunodeficiency virus 1. The assay can be described thus: In vitro inhibitory concentration against HIV K101E mutant strain. The class given is functional, organism-based.
Conditions: not given
The method, boiled down: as §1
In turn, `COCCCc1c(C)nc(O)c(N(C)C)c1C(=O)c1cccc(C)c1` displayed an IC50 of 0.032 µM.

As for `CCc1c(C)[nH]c(=O)c(N(C)C)c1Cc1cc(C)cc(C)c1`, the midpoint of inhibition, the IC50, lay at 0.016 µM.

For the compound `CCc1c(C)[nH]c(=O)c(N(C)C)c1C(=O)c1cc(C)cc(C)c1`, half-maximal inhibition (IC50) was put at 0.008 µM.

On to `O=C1Nc2ccc(Cl)cc2[C@@](C#CC2CC2)(C(F)(F)F)O1` [EFAVIRENZ], for which the IC50 was found to be 0.006 µM.

A further assay has as its system Human immunodeficiency virus 1. The assay can be described thus: In vitro inhibitory concentration against HIV K103N mutant strain. The class given is functional, organism-based.
Conditions: not given
In short, it runs like this:
as §1
As to `COCCCc1c(C)nc(O)c(N(C)C)c1C(=O)c1cccc(C)c1`, the IC50 came out at 0.126 µM.

With `CCc1c(C)[nH]c(=O)c(N(C)C)c1Cc1cc(C)cc(C)c1`, the IC50 was 0.032 µM.

Regarding `CCc1c(C)[nH]c(=O)c(N(C)C)c1C(=O)c1cc(C)cc(C)c1`, the IC50 came out at 0.01 µM.

In a further assay the test system is Human immunodeficiency virus 1. The assay can be described thus: In vitro inhibitory concentration against HIV L100I mutant strain. It counts as functional, organism-based.
Conditions: not given
In short, it runs like this:
as §1
In turn, `COCCCc1c(C)nc(O)c(N(C)C)c1C(=O)c1cccc(C)c1` gave an IC50 of 0.02 µM.

`CCc1c(C)[nH]c(=O)c(N(C)C)c1Cc1cc(C)cc(C)c1` showed an IC50 of 0.05 µM.

`CCc1c(C)[nH]c(=O)c(N(C)C)c1C(=O)c1cc(C)cc(C)c1`: the IC50 is 0.006 µM.

The compound `O=C1Nc2ccc(Cl)cc2[C@@](C#CC2CC2)(C(F)(F)F)O1` [EFAVIRENZ] displayed an IC50 of 0.04 µM.

For another assay, the system named is Human immunodeficiency virus 1. The assay is described as follows: In vitro inhibitory concentration against HIV V106A mutant strain.
Conditions: not given
It counts as functional, organism-based. In short, it runs like this:
as §1
Turning to `COCCCc1c(C)nc(O)c(N(C)C)c1C(=O)c1cccc(C)c1`, the IC50 worked out at 0.04 µM.

The compound `CCc1c(C)[nH]c(=O)c(N(C)C)c1Cc1cc(C)cc(C)c1` yielded an IC50 of 0.04 µM.

The compound `CCc1c(C)[nH]c(=O)c(N(C)C)c1C(=O)c1cc(C)cc(C)c1` came in with an IC50 of 0.006 µM.

With `O=C1Nc2ccc(Cl)cc2[C@@](C#CC2CC2)(C(F)(F)F)O1` [EFAVIRENZ], the IC50 is 0.04 µM.

Another assay deals with Human immunodeficiency virus 1. The assay is described as follows: In vitro inhibitory concentration against HIV V179E mutant strain.
Conditions: not given
The class given is functional, organism-based. In short, it runs like this:
as §1
`COCCCc1c(C)nc(O)c(N(C)C)c1C(=O)c1cccc(C)c1`: the IC50 came to 0.008 µM.

Regarding `CCc1c(C)[nH]c(=O)c(N(C)C)c1C(=O)c1cc(C)cc(C)c1`, inhibition was half-maximal at 0.002 µM (IC50).

`O=C1Nc2ccc(Cl)cc2[C@@](C#CC2CC2)(C(F)(F)F)O1` [EFAVIRENZ] came in with an IC50 of 0.005 µM.

Another assay deals with Human immunodeficiency virus 1. The assay can be described thus: In vitro inhibitory concentration against HIV Y188L mutant strain.
Conditions: not given
It counts as functional, organism-based. The method, boiled down: as §1
Compound `COCCCc1c(C)nc(O)c(N(C)C)c1C(=O)c1cccc(C)c1` displayed an IC50 of 0.158 µM.

Turning to `CCc1c(C)[nH]c(=O)c(N(C)C)c1Cc1cc(C)cc(C)c1`, the midpoint of inhibition, the IC50, lay at 0.251 µM.

`CCc1c(C)[nH]c(=O)c(N(C)C)c1C(=O)c1cc(C)cc(C)c1` had an IC50 of 0.158 µM.

In a further assay the test system is Human immunodeficiency virus 1. The assay can be described thus: In vitro inhibitory concentration against HIV LAI cell line. It counts as functional, organism-based. Particulars: Human immunodeficiency virus 1, LAI. In short, it runs like this:
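HIV-1 LAI was added at 200 CCID50/well to MT4 human T-lymphoblastoid cells (30 000 cells/well) across a concentration range of compound. Cells were grown in RPMI 1640 with 10% fetal calf serum and antibiotics. After 5 days at 37 °C in 5% CO2, cell viability was read by MTT colorimetry. EC50 was the concentration giving 50% infection versus the drug-free control.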
In turn, `COCCCc1c(C)nc(O)c(N(C)C)c1C(=O)c1cccc(C)c1` returned an IC50 of 0.008 µM.
